# Activity calls are given as the source filed them. The rule behind the calls is not given here.
# What was measured:
# MV4-11 = test: Antiproliferative activity against FLT3-ITD dependent human MV4-11 cells assessed as reduction in cell viability after 72 hrs by celltiter-glo/CCK8 assay; type: functional; settings: MV4-11, 72 h
# Procedure, shortened: (§1)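 Cells were seeded at 1 to 3 × 10⁴ cells/mL with serial compound concentrations and incubated 72 h at 37 °C, 5% CO₂. Viability was read by CellTiter-Glo luminescence or CCK-8 absorbance (450/655 nm). GI50 values are from triplicate testing. GIST-T1 and CHO were grown in DMEM/10% FBS; GIST-882, GIST-48B and MV4-11 in IMDM/10% FBS; other lines in RPMI 1640/10% FBS.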
# [1] = biological target: Mast/stem cell growth factor receptor Kit (Homo sapiens) (UniProt P10721); test: Inhibition of cKIT in human GISTT1 cells assessed as suppression of ERK phosphorylation at T202/Y204 up to 10 uM after 2 hrs by Western blot analysis; type: cell-based
# [2] = biological target: Platelet-derived growth factor receptor alpha (Homo sapiens) (UniProt P16234); test: Inhibition of PDGFRalpha phosphorylation at Y849 in human GIST48B cells up to 10 uM after 2 hrs by Western blot analysis; type: cell-based
# Procedure, shortened: (§2)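 Cells were washed in cold PBS, lysed in RIPA and immunoblotted for phospho and total proteins, including pPDGFRα Y849/PDGFRβ Y857 and β-actin.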
# [3] = Antiproliferative activity against human GIST48B cells assessed as reduction in cell viability after 72 hrs by celltiter-glo/CCK8 assay; type: functional; procedure, shortened: as §1
# [4] = tested on: Mast/stem cell growth factor receptor Kit (Homo sapiens), P10721 [V654A]; test: Inhibition of Tel-fused cKIT V654A mutant (unknown origin) transfected in mouse BAF3 cells assessed as decrease in cell proliferation after 72 hrs by celltiter-glo/CCK8 assay; type: cell-based
# Procedure, shortened: (§3)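 Stable BaF3 lines made by retroviral transduction with mutagenized TEL-KIT MSCV vectors, puromycin selection 48 h, then gradual IL-3 withdrawal until IL-3-independent; grown in RPMI 1640 with 10% FBS. Cells at 1 to 3 × 10⁴ cells/mL exposed to a concentration series for 72 h; viability read by CellTiter-Glo luminescence or CCK-8 absorbance (450/655 nm); GI50 from triplicate testing.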
# [5] = biological target: Mast/stem cell growth factor receptor Kit (Homo sapiens) (UniProt P10721); test: Inhibition of cKIT in human GIST882 cells assessed as suppression of STAT5 phosphorylation at Y694 up to 10 uM after 2 hrs by Western blot analysis; type: cell-based
# [6] = Antiproliferative activity against CHL cells assessed as reduction in cell viability after 72 hrs by celltiter-glo/CCK8 assay; type: cell-based, Cricetulus griseus; settings: chinese hamster; procedure, shortened: as §1
# [7] = MRT(0 to t) in Sprague-Dawley rat plasma at 10 mg/kg, po; type: ADME, organism-based
# Procedure, shortened: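 Male Sprague–Dawley rats, 8 weeks old, six in total, fasted overnight; compound dissolved in 5% DMSO/40% PEG400/55% saline (1 mg/mL dosing solution), given iv or orally. About 0.2 mL jugular blood taken with heparin at 1 min–8 h (iv) or 5 min–24 h (oral); plasma separated at 2–8 °C and stored at −80 °C before analysis.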
# [8] = biological target: Macrophage colony-stimulating factor 1 receptor (Homo sapiens, UniProt P07333); test: Inhibition of human wild type partial length CSF1R expressed in bacterial expression system assessed as residual activity at 1 uM by KinomeScan method
# Procedure, shortened: (§4)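 KinomeScan competitive binding panel of 468 kinases and mutants, compound tested at 1 μM; read-out is percent activity remaining (binding relative to control).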
# [9] = tested on: Mast/stem cell growth factor receptor Kit (Homo sapiens), P10721 [V559D]; test: Inhibition of Tel-fused cKIT V559D mutant (unknown origin) transfected in mouse BAF3 cells assessed as decrease in cell proliferation after 72 hrs by celltiter-glo/CCK8 assay; type: cell-based; procedure, shortened: as §3
# [10] = biological target: Mast/stem cell growth factor receptor Kit (Homo sapiens) (UniProt P10721); test: Inhibition of cKIT in human GIST882 cells assessed as suppression of AKT phosphorylation at S473 up to 10 uM after 2 hrs by Western blot analysis; type: cell-based
# [11] = biological target: Platelet-derived growth factor receptor beta (Homo sapiens, UniProt P09619); test: Inhibition of human wild type partial length PDGFRbeta expressed in bacterial expression system assessed as residual activity at 1 uM by KinomeScan method; procedure, shortened: as §4
# [12] = Antiproliferative activity against cKIT dependent human GIST882 cells assessed as reduction in cell viability after 72 hrs by celltiter-glo/CCK8 assay; type: functional; settings: GIST882, 72 h; procedure, shortened: as §1
# [13] = biological target: Mast/stem cell growth factor receptor Kit (Homo sapiens) (UniProt P10721); test: Inhibition of cKIT in human GISTT1 cells assessed as suppression of S6K phosphorylation at T389 up to 10 uM after 2 hrs by Western blot analysis; type: cell-based
# [14] = biological target: Epithelial discoidin domain-containing receptor 1 (Homo sapiens, UniProt Q08345); test: Inhibition of GST-tagged human DDR1 expressed in baculovirus after 1 hr by Z-lyte assay
# [15] = Apparent volume of distribution in Sprague-Dawley rat plasma at 1 mg/kg, iv; type: ADME, organism-based; settings: read-out: Vz
# Procedure, shortened: (§5)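 Male Sprague-Dawley rats, 8 weeks old, fasted overnight, dosed iv or orally. Formulation was 5% DMSO/40% PEG400/55% saline at 1 mg/mL. Blood (~0.2 mL) was drawn from the jugular vein into heparin. Sampling: iv at 1 min to 8 h; oral at 5 min to 24 h. Plasma was separated by centrifugation at 2−8 °C and stored at −80 °C.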
# GISTT1 = test: Antitumor activity against human GISTT1 cells xenografted in nu/nu mouse assessed as suppression of proliferation at 25 to 100 mg/kg/day administered through oral gavage after 21 days by Ki67 assay; type: functional, organism-based
# Procedure, shortened: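 Female nu/nu mice, 6 weeks old, received 5 × 10⁶ GIST-T1 cells in PBS/Matrigel (1:1) subcutaneously in the right flank. At 100−200 mm³, six mice per group were dosed daily by oral gavage at 25, 50 or 100 mg/kg/d in 0.5% methylcellulose/0.4% Tween80, or vehicle. Tumor volume was taken as (W²×L)/2, with body weight and tumor measured daily. Tumors were stained for Ki67 (IHC, 1:50 antibody) and by TUNEL.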
# [16] = Apparent clearance in Sprague-Dawley rat plasma at 1 mg/kg, iv; type: ADME, organism-based; settings: read-out: CL(app) (converted); procedure, shortened: as §5
# [17] = biological target: Mast/stem cell growth factor receptor Kit (Homo sapiens) (UniProt P10721); test: Inhibition in cKIT autophosphorylation at Y703 in human GISTT1 cells up to 10 uM after 2 hrs by Western blot analysis; type: cell-based; procedure, shortened: as §2
# [18] = biological target: Mast/stem cell growth factor receptor Kit (Homo sapiens) (UniProt P10721); test: Inhibition of cKIT autophosphorylation at Y823 in human GISTT1 cells up to 10 uM after 2 hrs by Western blot analysis; type: cell-based
# [19] = Antiproliferative activity against BCR-ABL dependent human KU812 cells assessed as reduction in cell viability after 72 hrs by celltiter-glo/CCK8 assay; type: functional; settings: KU812, 72 h; procedure, shortened: as §1
# Mus musculus = test: Toxicity in nu/nu mouse xenografted with human GISTT1 cells assessed as body weight change at 25 to 100 mg/kg/day administered through oral gavage after 21 days; type: organism-based; settings: in vivo, 504 h
# Procedure, shortened: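 Female nu/nu mice, 6 weeks old, injected subcutaneously in the right flank with 5 million GIST-T1 cells in PBS/Matrigel 1:1. At tumor volume 100–200 mm³, randomized to groups of six; daily oral gavage of 25, 50 or 100 mg/kg/d or vehicle (0.5% methylcellulose/0.4% Tween80 in water). Body weight measured daily, normalized to initial weight; mean ± SEM.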
# Mast/stem cell growth factor receptor Kit (Homo sapiens), sequence (P10721 whole entry, the tested form may be a part): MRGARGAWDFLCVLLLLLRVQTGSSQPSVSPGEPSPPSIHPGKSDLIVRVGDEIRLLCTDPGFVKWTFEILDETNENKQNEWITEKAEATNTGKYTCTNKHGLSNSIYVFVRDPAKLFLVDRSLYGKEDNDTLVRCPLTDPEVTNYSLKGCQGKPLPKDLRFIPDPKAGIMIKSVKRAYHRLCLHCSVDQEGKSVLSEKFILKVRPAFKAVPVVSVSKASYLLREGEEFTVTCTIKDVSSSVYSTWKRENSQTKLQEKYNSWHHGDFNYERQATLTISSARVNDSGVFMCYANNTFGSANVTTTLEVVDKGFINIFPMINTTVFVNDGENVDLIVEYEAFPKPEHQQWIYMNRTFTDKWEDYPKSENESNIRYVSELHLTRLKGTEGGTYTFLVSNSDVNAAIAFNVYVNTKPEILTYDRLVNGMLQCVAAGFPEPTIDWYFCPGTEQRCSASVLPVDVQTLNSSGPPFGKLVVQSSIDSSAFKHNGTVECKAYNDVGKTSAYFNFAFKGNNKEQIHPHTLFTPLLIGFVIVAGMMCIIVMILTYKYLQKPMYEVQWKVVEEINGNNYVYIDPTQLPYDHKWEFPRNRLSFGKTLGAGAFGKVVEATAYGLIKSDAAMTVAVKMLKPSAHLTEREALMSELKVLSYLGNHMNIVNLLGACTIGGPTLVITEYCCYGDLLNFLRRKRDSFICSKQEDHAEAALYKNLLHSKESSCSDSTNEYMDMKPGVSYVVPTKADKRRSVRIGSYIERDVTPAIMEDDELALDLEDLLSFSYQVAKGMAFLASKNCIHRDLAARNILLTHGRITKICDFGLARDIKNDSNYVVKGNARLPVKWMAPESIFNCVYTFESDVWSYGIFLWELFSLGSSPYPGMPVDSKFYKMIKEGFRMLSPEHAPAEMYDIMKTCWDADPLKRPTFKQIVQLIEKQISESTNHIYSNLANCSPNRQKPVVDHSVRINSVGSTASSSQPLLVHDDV
# Platelet-derived growth factor receptor beta, sequence (P09619 whole entry): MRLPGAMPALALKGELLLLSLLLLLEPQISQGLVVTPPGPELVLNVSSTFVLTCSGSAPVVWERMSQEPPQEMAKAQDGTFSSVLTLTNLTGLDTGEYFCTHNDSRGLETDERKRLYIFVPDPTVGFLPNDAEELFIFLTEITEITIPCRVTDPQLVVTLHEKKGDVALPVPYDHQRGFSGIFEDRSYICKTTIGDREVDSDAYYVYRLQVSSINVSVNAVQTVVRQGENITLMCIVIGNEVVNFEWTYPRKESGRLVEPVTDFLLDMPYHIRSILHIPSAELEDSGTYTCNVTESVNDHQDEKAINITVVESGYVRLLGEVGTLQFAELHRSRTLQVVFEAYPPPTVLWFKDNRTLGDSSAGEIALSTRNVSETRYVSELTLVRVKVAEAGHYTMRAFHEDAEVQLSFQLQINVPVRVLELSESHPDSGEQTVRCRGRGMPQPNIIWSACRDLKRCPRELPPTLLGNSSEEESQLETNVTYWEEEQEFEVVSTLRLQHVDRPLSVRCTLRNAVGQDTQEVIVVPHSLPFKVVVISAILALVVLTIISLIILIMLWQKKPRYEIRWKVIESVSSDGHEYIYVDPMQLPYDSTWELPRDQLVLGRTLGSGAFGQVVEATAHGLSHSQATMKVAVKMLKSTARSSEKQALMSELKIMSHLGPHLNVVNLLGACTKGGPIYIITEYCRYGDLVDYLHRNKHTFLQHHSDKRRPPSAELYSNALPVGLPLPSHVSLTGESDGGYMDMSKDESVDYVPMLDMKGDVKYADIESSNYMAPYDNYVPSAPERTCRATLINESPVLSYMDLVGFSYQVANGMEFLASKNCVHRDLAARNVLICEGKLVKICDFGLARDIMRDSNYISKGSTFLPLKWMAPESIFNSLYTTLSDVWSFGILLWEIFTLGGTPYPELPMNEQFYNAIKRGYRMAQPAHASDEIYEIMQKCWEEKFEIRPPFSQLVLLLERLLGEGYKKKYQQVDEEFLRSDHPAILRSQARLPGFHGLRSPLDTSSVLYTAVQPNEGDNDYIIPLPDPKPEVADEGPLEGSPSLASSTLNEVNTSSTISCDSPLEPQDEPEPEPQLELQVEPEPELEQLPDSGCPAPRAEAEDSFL
# Mast/stem cell growth factor receptor Kit (Homo sapiens), P10721 [V654A], sequence (P10721 whole entry V654A, the tested form may be a part): as the sequence (P10721 whole entry, the tested form may be a part) above, with V654A counted along it
# Macrophage colony-stimulating factor 1 receptor, sequence (P07333 whole entry): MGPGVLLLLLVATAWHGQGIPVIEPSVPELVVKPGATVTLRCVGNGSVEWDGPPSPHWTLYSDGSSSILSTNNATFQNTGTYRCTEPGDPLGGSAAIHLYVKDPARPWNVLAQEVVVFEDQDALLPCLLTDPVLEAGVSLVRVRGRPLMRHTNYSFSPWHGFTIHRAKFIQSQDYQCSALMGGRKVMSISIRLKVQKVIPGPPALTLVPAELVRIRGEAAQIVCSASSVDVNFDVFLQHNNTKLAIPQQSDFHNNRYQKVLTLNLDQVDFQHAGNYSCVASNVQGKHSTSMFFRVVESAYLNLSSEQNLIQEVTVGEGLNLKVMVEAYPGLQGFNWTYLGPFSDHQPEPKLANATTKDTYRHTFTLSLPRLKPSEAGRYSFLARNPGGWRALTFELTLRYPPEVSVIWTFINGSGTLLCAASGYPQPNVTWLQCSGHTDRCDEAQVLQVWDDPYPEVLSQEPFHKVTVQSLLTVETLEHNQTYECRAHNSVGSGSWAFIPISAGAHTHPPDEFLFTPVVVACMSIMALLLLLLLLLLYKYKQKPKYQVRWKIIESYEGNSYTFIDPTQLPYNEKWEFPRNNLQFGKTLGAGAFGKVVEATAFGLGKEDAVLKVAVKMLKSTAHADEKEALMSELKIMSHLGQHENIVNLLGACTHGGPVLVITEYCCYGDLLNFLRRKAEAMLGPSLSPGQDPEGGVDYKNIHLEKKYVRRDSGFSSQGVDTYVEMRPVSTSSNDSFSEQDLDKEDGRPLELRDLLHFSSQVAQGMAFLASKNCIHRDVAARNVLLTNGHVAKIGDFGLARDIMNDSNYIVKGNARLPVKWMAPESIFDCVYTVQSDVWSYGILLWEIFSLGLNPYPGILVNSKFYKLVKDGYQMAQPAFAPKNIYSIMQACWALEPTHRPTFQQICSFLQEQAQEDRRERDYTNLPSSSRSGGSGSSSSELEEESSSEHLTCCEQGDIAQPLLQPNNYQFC
# Mast/stem cell growth factor receptor Kit (Homo sapiens), P10721 [V559D], sequence (P10721 whole entry V559D, the tested form may be a part): as the sequence (P10721 whole entry, the tested form may be a part) above, with V559D counted along it
# Epithelial discoidin domain-containing receptor 1, sequence (Q08345 whole entry, the tested form may be a part): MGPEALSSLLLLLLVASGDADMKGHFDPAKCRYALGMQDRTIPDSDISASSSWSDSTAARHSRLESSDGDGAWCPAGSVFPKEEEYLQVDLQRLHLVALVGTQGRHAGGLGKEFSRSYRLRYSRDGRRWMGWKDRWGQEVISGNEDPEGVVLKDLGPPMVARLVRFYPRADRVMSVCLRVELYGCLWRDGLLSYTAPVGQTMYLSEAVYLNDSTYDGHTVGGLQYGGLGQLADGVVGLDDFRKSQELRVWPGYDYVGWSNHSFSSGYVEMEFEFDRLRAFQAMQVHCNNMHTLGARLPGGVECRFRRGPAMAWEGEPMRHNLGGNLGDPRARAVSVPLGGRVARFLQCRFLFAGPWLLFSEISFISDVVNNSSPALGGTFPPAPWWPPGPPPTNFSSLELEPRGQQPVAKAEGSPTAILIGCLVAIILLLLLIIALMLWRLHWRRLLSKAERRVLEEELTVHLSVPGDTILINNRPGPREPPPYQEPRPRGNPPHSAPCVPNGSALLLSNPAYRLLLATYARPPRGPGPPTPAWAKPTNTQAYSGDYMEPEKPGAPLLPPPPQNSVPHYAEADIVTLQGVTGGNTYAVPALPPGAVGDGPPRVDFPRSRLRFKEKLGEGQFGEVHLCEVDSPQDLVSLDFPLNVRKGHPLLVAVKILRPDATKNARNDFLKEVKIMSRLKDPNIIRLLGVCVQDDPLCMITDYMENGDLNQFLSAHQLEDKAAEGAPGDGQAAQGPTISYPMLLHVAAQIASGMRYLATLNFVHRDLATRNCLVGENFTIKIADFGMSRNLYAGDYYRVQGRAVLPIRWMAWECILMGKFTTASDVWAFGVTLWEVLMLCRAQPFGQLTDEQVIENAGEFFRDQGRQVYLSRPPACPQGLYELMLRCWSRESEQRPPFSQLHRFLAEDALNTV
smiles,measurement,setting,value
Cc1ccc(NC(=O)c2cccc(C(F)(F)F)c2)cc1OC1CCN(C(=O)c2ccncc2)CC1,GI50,MV4-11,> 10 µM
same,inhibition,[1],Active
same,inhibition,[2],Active
same,GI50,[3],> 10 µM
same,GI50,[4],1.03 µM
same,inhibition,[5],Active
same,GI50 at 72 h,[6],> 10 µM
same,MRT last,[7],4.8 h
same,Activity,[8],0.6%
same,GI50,[9],0.04 µM
same,inhibition,[10],Active
same,Activity,[11],0.2%
same,GI50,[12],0.043 µM
same,inhibition,[13],Active
same,IC50,[14],0.126 µM
same,Vd,[15],3.22 L/kg
same,Activity,GISTT1,Active
same,clearance,[16],83.1 mL/min/kg
same,inhibition,[17],Active
same,inhibition,[18],Active
same,GI50,[19],6.71 µM
same,Activity,Mus musculus,Non-toxic
